In general, GI50 refers to the concentration at which growth is held to half of that of the control. A word on the pKd: it is −log10 of the Kd, conventionally taken in molar units.

pKd: −log10 of the molar value. Calls of active or inactive are those of the source. No cut-off for these calls is given here.

From ChEMBL document CHEMBL5046272, “Discovery of Potent, Selective, and In Vivo Efficacious AKT Kinase Protein Degraders via Structure-Activity Relationship Studies” (J Med Chem, 2022) come the findings set out here.

The test system of one assay is PC-3. Description: Antiproliferative activity against human PC-3 cells assessed as inhibition of cell growth measured after 5 days by IncuCyte zoom live cell analysis. Type of assay: functional. Particulars: PC-3, 120 h, time 5 day. The method, boiled down: (§1)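 Cells grown in DMEM with 10% FBS at 37 °C, 5% CO₂. Seeded at 1–3 × 10³ cells/well in triplicate with serial compound dilutions for 5 days. Growth was taken as confluence from IncuCyte phase-contrast images of live cells. Three independent experiments.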

The subject of a further assay is MDA-MB-468. Description: Antiproliferative activity against human MDA-MB-468 cells assessed as cell growth by measured after 5 days by IncuCyte zoom live cell analysis. Type of assay: functional. Particulars: MDA-MB-468, 120 h, time 5 day. The method in brief: as §1
Assay [1] concerns the target T1, von Hippel-Lindau disease tumor suppressor/AKT (Homo sapiens) (UniProt P31751+Q9Y243+P31749+P40337). As to the kind of experiment: Protac activity at VHL/AKT in human BT-474 cells assessed as reduction in total AKT protein level at 1 to 10 uM measured after 24 hrs by Western blot analysis. Particulars: dose 1-10 µM. Type of assay: cell-based. The method, boiled down: (§2)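 BT474 cells treated 24 h at 1, 5 or 10 μM, alongside AZD5363 (1 μM) and the matching E3 ligand VHL-1 or pomalidomide (1 μM). Lysates in urea/SDS sample buffer were run on 4–12% Bis-Tris gels and blotted to PVDF. Blots probed for total AKT, P-AKT S473, P-PRAS40 T246 and P-S6 S240/244, with β-actin loading control and chemiluminescent detection.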
(Immunoblotting shows a protein as a band on a membrane.)

The test system of another assay is BT-474. As to the kind of experiment: Inhibition of colony formation in human BT-474 cells at 0.1 to 10 uM incubated for 14 days by replacing culture medium for every 2 days by crystal violet staining based assay. Type of assay: functional, cell-based. Particulars: dose 0.1-10 µM, time 14.0 day. The method in brief: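 BT474 cells cultured 14 days with compound. Medium plus compound was replaced every 2 days. Viable cells were then stained with 0.5% crystal violet.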

The nature of assay [2]: Protac activity at CRBN/AKT in human BT-474 cells assessed as reduction in AKT protein level at 1 to 10 uM measured after 24 hrs by Western blot analysis. Particulars: dose 1-10 µM.
Assay [3] in a line: Protac activity at CRBN/AKT in human BT-474 cells assessed as inhibition of downstream signalling by measuring reduction in PRAS40 phosphorylation at T246 residue at 1 to 10 uM measured after 24 hrs Western blot analysis. The settings on record: dose 1-10 µM.
Assay [4] can be described thus: Protac activity at CRBN/AKT in human BT-474 cells assessed as reduction in AKT protein level at 10 uM measured after 24 hrs by Western blot analysis.
Assay [5] concerns the target RAC-gamma serine/threonine-protein kinase (Homo sapiens, UniProt Q9Y243). As to the kind of experiment: Binding affinity to DNA-tagged AKT3 (unknown origin) assessed as dissociation constant by q-PCR based competitive binding assay. The method, boiled down:
(§3)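 KINOMEscan competition binding: DNA-tagged kinase competes between test compound and an immobilized active-site ligand, with bound kinase read by qPCR of the tag. Kd fitted from an 11-point threefold dilution series (top 30 μM) plus three DMSO control points, run in duplicate.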

For assay [6], the target named is RAC-alpha serine/threonine-protein kinase (Homo sapiens, UniProt P31749). Description: Binding affinity to DNA-tagged AKT1 (unknown origin) assessed as dissociation constant by q-PCR based competitive binding assay. The method, boiled down:
as §3

Assay [7] has as its target T1, von Hippel-Lindau disease tumor suppressor/AKT (Homo sapiens). As to the kind of experiment: Protac activity at VHL/AKT in human BT-474 cells assessed as inhibition of downstream signalling by measuring reduction in PRAS40 phosphorylation at T246 residue at 5 uM measured after 24 hrs Western blot analysis. It counts as cell-based. The method in brief: as §2

Chain of RAC-alpha serine/threonine-protein kinase (P31749 whole entry): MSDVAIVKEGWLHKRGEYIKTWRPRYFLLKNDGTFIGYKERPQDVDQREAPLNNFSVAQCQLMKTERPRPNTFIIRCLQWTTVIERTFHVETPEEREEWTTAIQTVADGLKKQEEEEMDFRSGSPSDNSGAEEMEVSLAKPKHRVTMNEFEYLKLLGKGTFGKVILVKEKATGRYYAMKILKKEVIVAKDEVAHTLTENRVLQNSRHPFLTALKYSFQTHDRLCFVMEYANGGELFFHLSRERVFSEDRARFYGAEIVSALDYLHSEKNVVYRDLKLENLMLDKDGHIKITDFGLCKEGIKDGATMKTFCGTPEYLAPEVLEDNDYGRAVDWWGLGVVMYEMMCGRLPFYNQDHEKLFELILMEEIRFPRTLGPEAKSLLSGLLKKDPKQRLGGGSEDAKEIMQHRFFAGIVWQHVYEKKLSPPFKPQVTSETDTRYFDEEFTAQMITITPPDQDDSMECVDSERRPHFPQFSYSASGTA
Chain of RAC-gamma serine/threonine-protein kinase (Q9Y243 whole entry): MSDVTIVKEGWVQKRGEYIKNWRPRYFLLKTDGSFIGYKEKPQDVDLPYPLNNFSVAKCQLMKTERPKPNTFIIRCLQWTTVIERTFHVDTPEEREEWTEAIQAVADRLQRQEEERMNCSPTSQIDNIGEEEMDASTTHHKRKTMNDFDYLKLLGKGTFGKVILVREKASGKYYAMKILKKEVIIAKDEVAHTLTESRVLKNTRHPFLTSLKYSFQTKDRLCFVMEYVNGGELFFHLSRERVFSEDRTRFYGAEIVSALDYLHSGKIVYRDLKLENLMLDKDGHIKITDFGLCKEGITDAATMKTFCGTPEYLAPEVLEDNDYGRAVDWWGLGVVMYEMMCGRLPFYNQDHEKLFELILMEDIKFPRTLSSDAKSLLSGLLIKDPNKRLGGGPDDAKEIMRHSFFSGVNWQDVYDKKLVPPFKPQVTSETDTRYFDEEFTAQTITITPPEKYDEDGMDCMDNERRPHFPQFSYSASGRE

As to `NC1(C(=O)N[C@@H](CCN2CCN(C(=O)CCOCCOCCOCCOCCOCCNc3cccc4c3C(=O)N(C3CCC(=O)NC3=O)C4=O)CC2)c2ccc(Cl)cc2)CCN(c2ncnc3[nH]ccc23)CC1` (stereo partly specified), the GI50 is 10.8 µM in the assay with PC-3 and 4.8 µM in the assay with MDA-MB-468.

In the case of `Cc1ncsc1-c1ccc(CNC(=O)[C@@H]2C[C@@H](O)CN2C(=O)[C@@H](NC(=O)CCOCCOCCC(=O)N2CCN(CC[C@H](NC(=O)C3(N)CCN(c4ncnc5[nH]ccc45)CC3)c3ccc(Cl)cc3)CC2)C(C)(C)C)cc1`, in assay [1], the result was inactive.

As to `Cc1ncsc1-c1ccc(CNC(=O)[C@@H]2C[C@@H](O)CN2C(=O)[C@@H](NC(=O)CCOCCC(=O)N2CCN(CC[C@H](NC(=O)C3(N)CCN(c4ncnc5[nH]ccc45)CC3)c3ccc(Cl)cc3)CC2)C(C)(C)C)cc1`, in assay [1], the outcome was inactive.

As for `Cc1ncsc1-c1ccc(CNC(=O)[C@@H]2C[C@@H](O)CN2C(=O)[C@@H](NC(=O)CCOCCOCCOCCC(=O)N2CCN(CC[C@H](NC(=O)C3(N)CCN(c4ncnc5[nH]ccc45)CC3)c3ccc(Cl)cc3)CC2)C(C)(C)C)cc1`, the outcome in assay [1] was inactive.

As for `Cc1ncsc1-c1ccc(CNC(=O)[C@@H]2C[C@@H](O)CN2C(=O)[C@@H](NC(=O)CCCCCCCCCC(=O)N2CCN(CC[C@H](NC(=O)C3(N)CCN(c4ncnc5[nH]ccc45)CC3)c3ccc(Cl)cc3)CC2)C(C)(C)C)cc1`, the inhibition entry in the assay with BT-474 is “Active”.

On to `NC1(C(=O)N[C@@H](CCN2CCN(C(=O)CCCCCNc3cccc4c3C(=O)N(C3CCC(=O)NC3=O)C4=O)CC2)c2ccc(Cl)cc2)CCN(c2ncnc3[nH]ccc23)CC1` (stereo partly specified), for which the outcome in assay [2] was Active. Besides, the inhibition entry in assay [3] was “Active”.

Regarding `Cc1ncsc1-c1ccc(CNC(=O)[C@@H]2C[C@@H](O)CN2C(=O)[C@@H](NC(=O)COCCOCCOCCOCCOCC(=O)N2CCN(CC[C@H](NC(=O)C3(N)CCN(c4ncnc5[nH]ccc45)CC3)c3ccc(Cl)cc3)CC2)C(C)(C)C)cc1`, in assay [1], the result was inactive.

For the compound `NC1(C(=O)N[C@@H](CCN2CCN(C(=O)CCOCCNc3cccc4c3C(=O)N(C3CCC(=O)NC3=O)C4=O)CC2)c2ccc(Cl)cc2)CCN(c2ncnc3[nH]ccc23)CC1` (stereo partly specified), the outcome in [4] was Active.

As to `Cc1ncsc1-c1ccc(CNC(=O)[C@@H]2C[C@@H](O)CN2C(=O)[C@@H](NC(=O)CCC(=O)N2CCN(CC[C@H](NC(=O)C3(N)CCN(c4ncnc5[nH]ccc45)CC3)c3ccc(Cl)cc3)CC2)C(C)(C)C)cc1`, the outcome in assay [1] was inactive.

As to `NC1(C(=O)N[C@@H](CCN2CCN(C(=O)CCOCCOCCOCCOCCOCCCc3cccc4c3C(=O)N(C3CCC(=O)NC3=O)C4=O)CC2)c2ccc(Cl)cc2)CCN(c2ncnc3[nH]ccc23)CC1` (stereo partly specified), the result in assay [4] was inactive. Moreover, the inhibition entry with BT-474 is “inactive”.

As to `Cc1ncsc1-c1ccc(CNC(=O)[C@@H]2C[C@@H](O)CN2C(=O)[C@@H](NC(=O)COCCOCCOCC(=O)N2CCN(CC[C@H](NC(=O)C3(N)CCN(c4ncnc5[nH]ccc45)CC3)c3ccc(Cl)cc3)CC2)C(C)(C)C)cc1`, in [1], the outcome was inactive.

For the compound `NC1(C(=O)N[C@@H](CCN2CCN(C(=O)CCOCCOCCOCCOCCOCCOc3cccc4c3C(=O)N(C3CCC(=O)NC3=O)C4=O)CC2)c2ccc(Cl)cc2)CCN(c2ncnc3[nH]ccc23)CC1` (stereo partly specified), the outcome in assay [4] was inactive. Moreover, in the assay with BT-474, the inhibition entry was “inactive”.

As for `NC1(C(=O)N[C@@H](CCN2CCN(C(=O)CNc3cccc4c3C(=O)N(C3CCC(=O)NC3=O)C4=O)CC2)c2ccc(Cl)cc2)CCN(c2ncnc3[nH]ccc23)CC1` (stereo partly specified), the outcome in assay [2] was inactive.

Turning to `NC1(C(=O)N[C@@H](CCN2CCN(C(=O)CCNc3cccc4c3C(=O)N(C3CCC(=O)NC3=O)C4=O)CC2)c2ccc(Cl)cc2)CCN(c2ncnc3[nH]ccc23)CC1` (stereo partly specified), the result in [2] was inactive.

On to `Cc1ncsc1-c1ccc(CNC(=O)[C@@H]2C[C@@H](O)CN2C(=O)[C@@H](NC(=O)CCOCCOCCOCCOCCOCCC(=O)N2CCN(CC[C@H](NC(=O)C3(N)CCN(c4ncnc5[nH]ccc45)CC3)c3ccc(Cl)cc3)CC2)C(C)(C)C)cc1`, for which, in [1], the result was inactive.

As for `CN1C(=O)CCC(N2C(=O)c3cccc(NCCOCCOCCOCCOCCOCCC(=O)N4CCN(CC[C@H](NC(=O)C5(N)CCN(c6ncnc7[nH]ccc67)CC5)c5ccc(Cl)cc5)CC4)c3C2=O)C1=O` (stereo partly specified), the figures for the pKd in assay [5] and in assay [6] were 7.64 and 8.26, respectively.

`Cc1ncsc1-c1ccc(CNC(=O)[C@@H]2C[C@@H](OCc3ccccc3)CN2C(=O)[C@@H](NC(=O)CCCCCCCCCCC(=O)N2CCN(CC[C@H](NC(=O)C3(N)CCN(c4ncnc5[nH]ccc45)CC3)c3ccc(Cl)cc3)CC2)C(C)(C)C)cc1`: the pKd is 5.54 in assay [5] and 6.82 in assay [6].

As for `NC1(C(=O)N[C@@H](CCN2CCN(C(=O)CCCNc3cccc4c3C(=O)N(C3CCC(=O)NC3=O)C4=O)CC2)c2ccc(Cl)cc2)CCN(c2ncnc3[nH]ccc23)CC1` (stereo partly specified), in [2], the outcome was Active. The inhibition result in [3] is “Active”.

With `Cc1ncsc1-c1ccc([C@H](C)NC(=O)[C@@H]2C[C@@H](O)CN2C(=O)[C@@H](NC(=O)CCCCCCCCCC(=O)N2CCN(CC[C@H](NC(=O)C3(N)CCN(c4ncnc5[nH]ccc45)CC3)c3ccc(Cl)cc3)CC2)C(C)(C)C)cc1`, in the assay with BT-474, the inhibition entry was “Active”.

As to `NC1(C(=O)N[C@@H](CCN2CCN(C(=O)CCCCCCCNc3cccc4c3C(=O)N(C3CCC(=O)NC3=O)C4=O)CC2)c2ccc(Cl)cc2)CCN(c2ncnc3[nH]ccc23)CC1` (stereo partly specified), the outcome in assay [2] was inactive.

As for `NC1(C(=O)N[C@@H](CCO)c2ccc(Cl)cc2)CCN(c2nc[nH]c3nccc2-3)CC1` [CAPIVASERTIB], the GI50 stood at 6.5 µM with PC-3 and 3.8 µM with MDA-MB-468.

Consider `Cc1ncsc1-c1ccc(CNC(=O)[C@@H]2C[C@@H](O)CN2C(=O)[C@@H](NC(=O)CCOCCOCCOCCOCCC(=O)N2CCN(CC[C@H](NC(=O)C3(N)CCN(c4ncnc5[nH]ccc45)CC3)c3ccc(Cl)cc3)CC2)C(C)(C)C)cc1`, for which the result in [1] was inactive.

For `Cc1ncsc1-c1ccc(CNC(=O)[C@@H]2C[C@@H](O)CN2C(=O)[C@@H](NC(=O)CCCCCC(=O)N2CCN(CC[C@H](NC(=O)C3(N)CCN(c4ncnc5[nH]ccc45)CC3)c3ccc(Cl)cc3)CC2)C(C)(C)C)cc1`, in assay [1], the outcome was Active. Besides, the inhibition result in [7] is “inactive”.

Take `Cc1ncsc1-c1ccc(CNC(=O)[C@@H]2C[C@@H](O)CN2C(=O)[C@@H](NC(=O)COCCOCC(=O)N2CCN(CC[C@H](NC(=O)C3(N)CCN(c4ncnc5[nH]ccc45)CC3)c3ccc(Cl)cc3)CC2)C(C)(C)C)cc1`: the outcome in [1] was inactive.

Take `Cc1ncsc1-c1ccc(CNC(=O)[C@@H]2C[C@@H](O)CN2C(=O)[C@@H](NC(=O)CCCC(=O)N2CCN(CC[C@H](NC(=O)C3(N)CCN(c4ncnc5[nH]ccc45)CC3)c3ccc(Cl)cc3)CC2)C(C)(C)C)cc1`: the outcome in [1] was inactive.

For `NC1(C(=O)N[C@@H](CCN2CCN(C(=O)CCCCNc3cccc4c3C(=O)N(C3CCC(=O)NC3=O)C4=O)CC2)c2ccc(Cl)cc2)CCN(c2ncnc3[nH]ccc23)CC1` (stereo partly specified), the result in assay [2] was Active.

Take `Cc1ncsc1-c1ccc(CNC(=O)[C@@H]2C[C@@H](O)CN2C(=O)[C@@H](NC(=O)CCCCC(=O)N2CCN(CC[C@H](NC(=O)C3(N)CCN(c4ncnc5[nH]ccc45)CC3)c3ccc(Cl)cc3)CC2)C(C)(C)C)cc1`: the result in assay [1] was Active. Moreover, the inhibition entry in assay [7] is “inactive”.

In the case of `NC1(C(=O)N[C@@H](CCN2CCN(C(=O)CCOCCOCCOCCOCCOCCNc3cccc4c3CN(C3CCC(=O)NC3=O)C4=O)CC2)c2ccc(Cl)cc2)CCN(c2ncnc3[nH]ccc23)CC1` (stereo partly specified), in assay [4], the result was inactive.

`Cc1ncsc1-c1ccc(CNC(=O)[C@@H]2C[C@@H](O)CN2C(=O)[C@@H](NC(=O)COCC(=O)N2CCN(CC[C@H](NC(=O)C3(N)CCN(c4ncnc5[nH]ccc45)CC3)c3ccc(Cl)cc3)CC2)C(C)(C)C)cc1`: in assay [1], the result was Active.

Take `Cc1ncsc1-c1ccc(CNC(=O)[C@@H]2C[C@@H](O)CN2C(=O)[C@@H](NC(=O)CCCCCCCCCCCC(=O)N2CCN(CC[C@H](NC(=O)C3(N)CCN(c4ncnc5[nH]ccc45)CC3)c3ccc(Cl)cc3)CC2)C(C)(C)C)cc1`: in the assay on BT-474, the inhibition entry was “Active”.

For the compound `NC1(C(=O)N[C@@H](CCN2CCN(C(=O)CCCCCCNc3cccc4c3C(=O)N(C3CCC(=O)NC3=O)C4=O)CC2)c2ccc(Cl)cc2)CCN(c2ncnc3[nH]ccc23)CC1` (stereo partly specified), the outcome in assay [2] was inactive.
